Experimental data published in publication PMC9870020 (Tissue Barriers, 2022).

Columns and labels:
[1] = cited from earlier work
[2] = 2 mM; cited from earlier work
[3] = concentration of 625 µM; cited from earlier work
[4] = tested on: Caco-2 epithelial cell layers; assay: Permeability of fluorescent markers; format: cell-based; conditions: Caco-2 layers
Method in brief: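 Caco-2 cells (passage 35–39) were grown 21 days on collagen-coated 0.33 cm2 inserts (0.4 µm pores) and equilibrated 30 min in warm HBSS. Test compound with FD-4 (0.25 mM) or other marker in HBSS was applied apically. Basolateral fluorescence (ex 485/em 520 nm) was read over 180 min against a calibration curve to give Papp. TEER was measured before and after. Triplicates, mean ± S.D.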

epithelial cells = conditions: cited from earlier work
epithelial cell layers = conditions: cited from earlier work
[5] = tested on: nasal epithelial cell layers; conditions: cited from earlier work

## CCCCCCCCCC(=O)[O-].[Na+] [C10, sodium caprate]
[1]
  Toxicity of C10: no toxicity was demonstrated

## CCCCCCCCCCCCOS(=O)(=O)[O-].[Na+] [SDS, Sodium dodecylsulfate]
[2]
  Toxicity of SDS: toxic

## CC(C)(C)[C@]1(O)CC2OC(=O)CC23C(=O)OC2OC(=O)[C@H](O)C231 (stereo partly shown) [bilobalide, Bilobalide]
[3]
  Cytotoxicity of bilobalide: no cytotoxicity

## L-myr-ARRAR [LW-5]
[4]; Figure 6A, peptides 50 µM, FD-4 0.25 mM, 180 min, mean n = 3
  Permeability of FD-4 (Papp) in the presence of L-R5 analogues: significantly lower than with L-R5

## L-myr-ARRWR [L-R5]
[4]; L-R5 50 µM, from sodium fluorescein, FD-4 and FD-150 permeability
  Molecular weight limit of opening of TJs caused by L-R5: 150 kDa
[4]; Figure 5, L-R5 50 µM, 180 min, mean n = 3
  Permeability of sodium fluorescein in the presence of L-R5: higher permeability compared to FD-4
Epithelial cells
  Epithelial cytotoxicity in vitro: lack of epithelial cytotoxicity
Epithelial cell layers
  Passage of the peptide across epithelial cell layers: not to cross epithelial cell layers
[5]
  Reversibility of TJ modulation by the peptide: rapidly reversible
[5]; nasal epithelial cell layers in vitro, previously shown
  Size of molecules transported paracellularly with L-R5: up to 4 kDa
